TRAIL sens C8 – sensitizes caspase-8 expressing cells to TRAIL. AID 624354. NB7+C8 cells + TRAIL, ATPlite viability luminescence. inhibition (viability loss, TRAIL sensitization), % at 10 µM. 1% of 360,000 active;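 active means compounds causing at least 50% loss of cell viability in the single-dose screen, relative to plate controls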
STAT3 blocker – inhibitors of IL-6 induced STAT3 signaling | 0.89% of 190,000 active | inhibition, % at 5.5 µM | U3A cells, IL-6 STAT3-luciferase reporter, luminescence; host cell line lacks STAT1;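 active means inhibition above the mean inhibition across all screened compounds plus 3 SD, cut at about 44% in these data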;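 further: 0% = DMSO only wells and 100% = 100 µM nifuroxazide control wells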
HSP90 refold inh – blocks HSP90-mediated luciferase refolding in reticulocyte lysate; Rabbit reticulocyte lysate, luciferase refolding luminescence, 3 h; inhibition, % at 5.6 µM; 0.91% of 290,000 active; AID 1789;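 active means inhibition above the screen-wide mean plus 3 SD, computed separately per campaign, cut at about 16% in these data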;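 further: 0% = DMSO wells and 100% = 60 µM geldanamycin wells; inhibitors lower the luminescence because luciferase stays unfolded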
FLuc act counter – affects firefly luciferase, flagging false hits in luciferase stimulation screens; ATPlite luciferase biochemical, luminescence, 10 min; 0 = ATP-free wells, 1 = DMSO control; activation factor at 10 µM; 200,000 tested, under 10 active; AID 1027;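 active means luciferase activation factor, scaled between plate controls, of at least 2 with compound at 10 µM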
Target sequence (P08659 whole entry, looked up): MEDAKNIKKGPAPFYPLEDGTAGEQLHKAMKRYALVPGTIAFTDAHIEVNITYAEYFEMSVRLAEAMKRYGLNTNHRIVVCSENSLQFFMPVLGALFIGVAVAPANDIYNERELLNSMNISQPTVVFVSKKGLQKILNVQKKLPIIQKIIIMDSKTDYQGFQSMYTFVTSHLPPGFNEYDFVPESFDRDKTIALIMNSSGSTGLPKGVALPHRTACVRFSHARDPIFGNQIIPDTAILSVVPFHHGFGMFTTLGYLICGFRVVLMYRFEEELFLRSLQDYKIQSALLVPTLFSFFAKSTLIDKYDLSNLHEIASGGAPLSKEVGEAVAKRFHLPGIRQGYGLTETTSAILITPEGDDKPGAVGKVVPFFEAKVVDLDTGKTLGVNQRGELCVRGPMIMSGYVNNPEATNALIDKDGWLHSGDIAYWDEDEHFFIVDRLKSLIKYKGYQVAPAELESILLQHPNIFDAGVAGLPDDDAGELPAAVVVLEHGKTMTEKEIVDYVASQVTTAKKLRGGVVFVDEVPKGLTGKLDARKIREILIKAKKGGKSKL
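System: Luciferase/luciferin detection reagent, cell-free biochemical luciferase assay | Medium: PBS buffer for ATP | Dosing: Test compounds dosed from 2 mM stocks in 100% DMSO | Timing: 10 min at ambient temperature | Signal: Luminescence measurement of luciferase light output | Evaluation: Luciferase activation, seen as luminescence increase over controls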
FLuc inh counter – counter-screen for luciferase assay inhibitors: firefly luciferase inhibition; P08659; ATPLite firefly luciferase biochemical luminescence, 10 min; 1.5% of 200,000 active; AID 1006; inhibition, % at 10 µM;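 active means inhibition above about 50% when tested at 10 µM, limit read from the data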
PPC-1+TRAIL kill – PPC-1 cancer cell killing with TRAIL present; PPC-1 cells + TRAIL, ATPLite viability luminescence; cell killing (% activity), % at 4 µM or 5 µM; 0.41% of 220,000 active; AID 1443;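 active means cell killing above 50% in the first pass at 4 µM, then a duplicate retest at 5 µM averaging 50% or more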;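 further: plate controls were cells with TRAIL plus DMSO for no effect and medium-only wells lacking cells for full effect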
Active calls of the source: *; · = no result shown. Rows were chosen to be rich in hits. Some 2.2% of all compounds tested hit in one or more screens of this group.

SMILES	TRAIL sens C8	STAT3 blocker	HSP90 refold inh	FLuc act counter	FLuc inh counter	PPC-1+TRAIL kill
COC(=O)Nc1nnc(/C=C/c2ccc(OC)cc2)s1	23	-14	-2	0.5	52*	37
O=C(Nc1ccccc1C(=O)O)c1ccc2ccccc2n1	36	-11	2	0.4	56*	22
CCc1ccc(NC(=O)CSc2nc(C)cs2)cc1	-4	·	·	·	·	·
Brc1ccc(N=C(c2ccccc2)c2ccncc2)cc1	-5	-2	0	1.1	-5	-6
CCc1ccc(/C=C/C(=O)C2C(=O)c3ccccc3C2=O)cc1	91*	52*	4	0	96*	24
CCN(C(=O)CSc1nc(N)cc(N)n1)C1CCS(=O)(=O)C1 (configuration not stated)	1	·	-6	·	·	·
O=C(NCc1cccnc1)/C(=C\c1ccc(-c2ccc(Cl)c(Cl)c2)o1)S(=O)(=O)c1ccccc1	93*	12	7	1	-1	27
Oc1c(CN2CCOCC2)cc(COCc2ccccc2)c2cccnc12	53*	4	5	1.1	-5	55*
O=C(NCCCO)c1nc2ccccc2s1	-8	-5	-1	1	-4	22
Cc1sc(NC(=O)c2sc3nc4c(C)cccc4cc3c2N)c(C#N)c1C	33	-1	0	0.9	11	34
CC(=O)c1cccc(N2C(=NC(=O)C3CC3)SC3CS(=O)(=O)CC32)c1 (configuration not stated)	4	·	-2	·	·	·
CCn1c(C)cc(C(=O)CN2C(=O)c3ccccc3S2(=O)=O)c1C	34	·	·	·	·	·
COc1ccc(/C=C2\SC(=Nc3ccccc3)NC2=O)cc1	·	·	1	·	·	·
O=C(c1ccccc1)c1cc(-c2ccccc2)on1	19	38	-2	0.2	81*	14
N#Cc1ccc(C(=O)Nc2nc3ccccc3[nH]2)cc1	39	·	9	·	·	·
CN1C/C(=C/c2ccncc2)C(=O)/C(=C/c2ccncc2)C1	12	·	3	·	·	·
O=Nc1c(-c2c(O)[nH]c3cc(Br)ccc23)[nH]c2ccccc12	84*	·	-6	·	·	·
O=C1CC(c2ccccc2)Sc2nc3ccccc3n21 (configuration not stated)	27	30	1	0.6	43	21
CCN(c1cccc(C(F)(F)F)c1)S(=O)(=O)c1ccc2c(c1)CCN2C(=O)C1CC1	22	3	1	1.1	-8	1
O=C(CN(Cc1ccccc1)S(=O)(=O)c1ccccc1)N/N=C/c1ccccc1C(=O)O	-5	-9	-3	1.1	-6	-4
COc1ccc(/C=C2/SC(=S)N(n3c(C)ccc3C)C2=O)cc1	62*	7	10	1	2	27
CCOC(=O)c1ccc(N=c2sc(C(=O)OC)cc(=O)n2-c2ccc(C(=O)OCC)cc2)cc1	65*	-15	3	1.1	-11	-4
Cc1ccc(NC(=O)c2ccc(C)cc2)cc1	73*	·	·	·	·	·
CCOc1ccc(C(=O)NC(Cc2ccccc2)C(=O)OC)cc1 (configuration not stated)	5	-4	-2	0.5	53*	19
COc1ccc(NS(=O)(=O)c2cc3c4c(c2)C(C)C(=O)N4CCC3)cc1 (configuration not stated)	-3	·	-2	·	·	·
SMILES	TRAIL sens C8	STAT3 blocker	HSP90 refold inh	FLuc act counter	FLuc inh counter	PPC-1+TRAIL kill
COc1cc(OC)cc(-c2c(Sc3ccccc3)c3cc(-c4ccc5c(c4)OCCO5)ccc3n2C)c1	1	·	·	·	·	·
Cc1c(/C=C/C(=O)c2cccs2)cnn1C	9	6	-1	0.6	43	10
Cc1cccc(Nc2nnc(SCC(=O)Nc3ccc(C(=O)O)cc3)s2)c1	40	-2	4	0.3	68*	23
O=C(O)/C=C/C(=O)NNC(=O)c1cc(-c2ccccc2)n[nH]1	51*	15	1	0.6	44	22
Cc1cc(/C=N\NC(=O)COc2cccc3cccnc23)c(C)n1-c1ccccc1	23	-11	1	0.3	71*	12
CCc1ccc(OC(=O)c2ccn(CC)n2)cc1	28	10	1	0.2	75*	-27
Cc1ccc(OCC(=O)Nc2ccc(S(=O)(=O)Nc3ccccn3)cc2)cc1C	4	18	3	1	-2	10
COc1ccc(OC)c(NC(=O)c2cc(-c3cc(Cl)ccc3O)n[nH]2)c1	51*	22	-1	1.1	-5	7
COc1cc(S(=O)(=O)N2CCN(c3ccccc3F)CC2)ccc1Cl	-9	-1	4	0.3	74*	28

Source: PubChem BioAssay
